Assay results published in ChEMBL document CHEMBL5696442, “Discovery of type II inhibitors of TGFβ-activated kinase 1 (TAK1) and mitogen-activated protein kinase kinase kinase kinase 2 (MAP4K2)” (J Med Chem, 2015).
Activity calls are given as the source filed them. The calls are words filed in the database; no cut-off is given here.

What was measured:
[1] = molecular target: Tyrosine-protein kinase Lyn (Homo sapiens, UniProt P07948); test: Inhibition of LYN (unknown origin) Lys1 labeling site by KiNativ Profiling analysis
GEN2.2 = test: Inhibition of CL097 induced p-105 phosphorylation level in human GEN2.2 cells at 1 uM preincubated with compound for 1 hr followed by CL097 stimulation and measured after 30 mins by Western blot analysis; type: functional, cell-based
Outline: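 Gen2.2 cells were pretreated with compound at 1 μM for 1 h, then stimulated with CL097 for 30 min. Lysates were analysed by Western blot for phosphorylation of p105, p38 and JNK1/2.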

[2] = molecular target: T1, Phosphatidylinositol 5-phosphate 4-kinase type-2 alpha (Homo sapiens) (UniProt P48426); test: Inhibition of PIP4K2A ATP labeling site in human A-375 cells at 5 uM by KiNativ Profiling analysis relative to control; type: cell-based
T1 sequence (whole entry): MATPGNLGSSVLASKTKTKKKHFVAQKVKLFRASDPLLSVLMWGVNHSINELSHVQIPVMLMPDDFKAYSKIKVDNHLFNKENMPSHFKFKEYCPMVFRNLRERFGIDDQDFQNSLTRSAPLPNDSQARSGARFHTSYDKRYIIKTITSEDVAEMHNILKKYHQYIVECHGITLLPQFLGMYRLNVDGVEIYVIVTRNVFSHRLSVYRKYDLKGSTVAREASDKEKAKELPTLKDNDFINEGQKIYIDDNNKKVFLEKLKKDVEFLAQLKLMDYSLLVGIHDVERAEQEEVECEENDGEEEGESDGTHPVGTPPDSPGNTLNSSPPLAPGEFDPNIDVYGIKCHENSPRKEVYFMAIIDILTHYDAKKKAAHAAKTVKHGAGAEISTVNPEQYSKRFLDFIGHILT

[3] = molecular target: T2, Serine/threonine-protein kinase 3 (Homo sapiens) (UniProt Q13188); test: Inhibition of MST2 Lys2 labeling site harbouring DIKAGNILLNTEGHAK in human A-375 cells at 0.5 uM by KiNativ Profiling analysis relative to control; type: cell-based
T2 sequence (whole entry): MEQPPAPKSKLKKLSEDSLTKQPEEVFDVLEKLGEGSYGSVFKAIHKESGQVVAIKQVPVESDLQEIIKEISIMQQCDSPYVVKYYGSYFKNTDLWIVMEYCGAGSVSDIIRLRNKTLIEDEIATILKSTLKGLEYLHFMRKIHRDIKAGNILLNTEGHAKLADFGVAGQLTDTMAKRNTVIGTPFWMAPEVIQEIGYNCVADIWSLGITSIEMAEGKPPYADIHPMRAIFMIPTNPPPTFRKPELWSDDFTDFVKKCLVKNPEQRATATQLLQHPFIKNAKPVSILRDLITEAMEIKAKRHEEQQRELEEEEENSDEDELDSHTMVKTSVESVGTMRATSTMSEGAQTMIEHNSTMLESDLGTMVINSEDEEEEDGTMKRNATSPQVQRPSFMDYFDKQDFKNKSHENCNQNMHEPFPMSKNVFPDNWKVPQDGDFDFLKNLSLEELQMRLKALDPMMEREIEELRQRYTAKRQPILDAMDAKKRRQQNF

[4] = molecular target: Cyclin-dependent kinase 2 (Homo sapiens) (UniProt P24941); test: Inhibition of CDK2 Lys2 labeling site in human A-375 cells at 0.05 uM by KiNativ Profiling analysis relative to control; type: cell-based
[5] = molecular target: T3, Serine/threonine-protein kinase greatwall (Homo sapiens) (UniProt Q96GX5); test: Inhibition of MASTL ATP Loop labeling site in human A-375 cells at 0.05 uM by KiNativ Profiling analysis relative to control; type: cell-based
T3 sequence (whole entry): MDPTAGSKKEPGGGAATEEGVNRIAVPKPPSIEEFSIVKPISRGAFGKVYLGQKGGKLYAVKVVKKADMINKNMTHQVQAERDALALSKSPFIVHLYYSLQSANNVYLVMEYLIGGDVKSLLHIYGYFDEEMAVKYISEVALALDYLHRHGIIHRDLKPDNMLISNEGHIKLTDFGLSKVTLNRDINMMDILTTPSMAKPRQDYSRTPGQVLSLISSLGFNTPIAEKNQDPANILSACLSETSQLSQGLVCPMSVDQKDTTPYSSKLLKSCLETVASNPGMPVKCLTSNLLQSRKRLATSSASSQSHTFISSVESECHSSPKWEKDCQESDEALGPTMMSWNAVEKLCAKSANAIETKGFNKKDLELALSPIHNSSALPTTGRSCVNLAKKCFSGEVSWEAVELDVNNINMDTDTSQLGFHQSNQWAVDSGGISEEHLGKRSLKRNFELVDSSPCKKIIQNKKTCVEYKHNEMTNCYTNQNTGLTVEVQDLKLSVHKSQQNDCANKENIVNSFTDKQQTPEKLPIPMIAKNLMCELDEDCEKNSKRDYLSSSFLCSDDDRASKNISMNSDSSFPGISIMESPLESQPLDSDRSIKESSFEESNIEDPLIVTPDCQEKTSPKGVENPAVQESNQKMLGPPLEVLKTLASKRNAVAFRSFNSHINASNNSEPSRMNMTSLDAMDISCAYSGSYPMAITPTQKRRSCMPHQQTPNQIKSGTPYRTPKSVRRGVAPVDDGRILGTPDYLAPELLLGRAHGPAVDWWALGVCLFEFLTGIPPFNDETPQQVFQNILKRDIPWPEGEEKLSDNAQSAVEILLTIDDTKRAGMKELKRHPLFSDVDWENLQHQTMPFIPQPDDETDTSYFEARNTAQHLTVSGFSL

[6] = molecular target: T4, Serine/threonine-protein kinase TBK1 (Homo sapiens) (UniProt Q9UHD2); test: Inhibition of TBK1 Lys1 labeling site in human A-375 cells at 0.05 uM by KiNativ Profiling analysis relative to control; type: cell-based
T4 sequence (whole entry): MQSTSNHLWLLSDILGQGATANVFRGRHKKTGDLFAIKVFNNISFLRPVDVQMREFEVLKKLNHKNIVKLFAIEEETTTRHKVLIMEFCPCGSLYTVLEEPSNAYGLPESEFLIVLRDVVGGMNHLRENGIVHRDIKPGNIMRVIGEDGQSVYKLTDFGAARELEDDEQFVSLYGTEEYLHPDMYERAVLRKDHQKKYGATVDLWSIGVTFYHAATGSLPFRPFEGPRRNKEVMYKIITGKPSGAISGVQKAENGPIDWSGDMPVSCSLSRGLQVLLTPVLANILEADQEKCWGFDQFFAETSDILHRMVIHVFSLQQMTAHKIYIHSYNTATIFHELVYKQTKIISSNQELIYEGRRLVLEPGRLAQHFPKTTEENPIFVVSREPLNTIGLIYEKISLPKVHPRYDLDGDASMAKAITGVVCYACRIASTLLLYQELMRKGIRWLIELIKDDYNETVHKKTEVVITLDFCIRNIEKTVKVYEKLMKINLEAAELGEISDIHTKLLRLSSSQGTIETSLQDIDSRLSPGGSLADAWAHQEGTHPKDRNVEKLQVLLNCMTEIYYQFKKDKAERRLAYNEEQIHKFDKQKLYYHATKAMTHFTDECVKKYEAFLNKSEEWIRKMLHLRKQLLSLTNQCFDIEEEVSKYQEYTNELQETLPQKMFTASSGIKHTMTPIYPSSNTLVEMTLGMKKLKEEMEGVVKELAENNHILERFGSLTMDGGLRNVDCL

Chain of Tyrosine-protein kinase Lyn (P07948 whole entry): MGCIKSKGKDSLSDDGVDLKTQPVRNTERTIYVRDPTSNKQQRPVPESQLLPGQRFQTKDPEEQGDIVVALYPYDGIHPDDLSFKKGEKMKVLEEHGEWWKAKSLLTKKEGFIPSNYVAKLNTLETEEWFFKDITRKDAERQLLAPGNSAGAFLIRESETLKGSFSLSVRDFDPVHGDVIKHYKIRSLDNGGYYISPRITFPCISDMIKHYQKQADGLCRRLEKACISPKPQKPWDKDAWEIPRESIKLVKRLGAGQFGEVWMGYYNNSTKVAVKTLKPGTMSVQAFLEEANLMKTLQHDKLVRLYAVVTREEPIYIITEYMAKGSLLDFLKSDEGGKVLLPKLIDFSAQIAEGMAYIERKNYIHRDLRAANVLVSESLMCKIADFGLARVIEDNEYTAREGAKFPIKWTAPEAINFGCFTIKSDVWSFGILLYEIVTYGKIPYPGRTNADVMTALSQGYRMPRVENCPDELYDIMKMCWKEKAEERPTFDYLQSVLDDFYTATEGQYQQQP

| Compound | IC50 [1] | inhibition (GEN2.2) | inhibition [2] | inhibition [3] | inhibition [4] | inhibition [5] | inhibition [6] |
| --- | --- | --- | --- | --- | --- | --- | --- |
| CCN1CCN(Cc2ccc(NC(=O)c3ccc(C)c(Oc4ccnc5[nH]ccc45)c3)cc2C(F)(F)F)CC1 | 12.9 nM | Active | 0.9% | -3.5% | 16.2% | 2% | 16.7% |
| CNc1cc(Oc2cc(C(=O)Nc3cc(-n4cnc(C)c4)cc(C(F)(F)F)c3)ccc2C)ncn1 |  | inactive |  |  |  |  |  |
| CCN1CCN(Cc2ccc(NC(=O)c3ccc(C)c(/C=C/c4cnc5[nH]ccc5c4OC)c3)cc2C(F)(F)F)CC1 | 29.5 nM |  | 4.7% | -9.8% | 13.3% | -6.2% | 33.4% |
